Test results as given in ChEMBL document CHEMBL1129605, “Synthesis, structure-activity relationships, and molecular modeling studies of N-(indol-3-ylglyoxylyl)benzylamine derivatives acting at the benzodiazepine receptor” (J Med Chem, 1996).

How the values were obtained:
[1] = target: T1, GABA-A receptor; anion channel (Bos taurus) (UniProt P10063+P08220+P20237+P08219+P10064+P22300); assay: Inhibition of [3H]- flunitrazepam binding to GABA-A central benzodiazepine receptor of bovine cortical membranes at 10 uM
Procedure, shortened: (§1)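 Filtration binding of [3H]flunitrazepam to bovine cerebral cortex membranes, freeze–thawed and washed in 50 mM Tris-citrate pH 7.4. […] IC50 taken from log-probit plots and converted to Ki, mean ± SEM of three determinations.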

[2] = target: T1, GABA-A receptor; anion channel (Bos taurus); assay: In vitro inhibition of [3H]- flunitrazepam binding to GABA-A central benzodiazepine receptor of bovine cortical membranes at 10 uM; procedure, shortened: as §1
[3] = target: GABA-A receptor; anion channel; assay: In vitro inhibition of [3H]- flunitrazepam binding to GABA-A benzodiazepine receptor of bovine cortical membranes; parameters: species or system Bos taurus; procedure, shortened: as §1
[4] = target: T1, GABA-A receptor; anion channel (Bos taurus); assay: Gamma AminoButyric Acid(GABA) ratio is the Ki without GABA / Ki with GABA; assay type: protein-complex assay
Procedure, shortened: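 Ki for [3H]flunitrazepam displacement from bovine cortical membranes determined both without and with GABA. The ratio is Ki without GABA divided by Ki with GABA.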

[5] = target: T1, GABA-A receptor; anion channel (Bos taurus); assay: Specific [35S]- TBPS binding at high affinity site loated near chloride channel of GABA-A receptor chloride complex; assay type: protein-complex assay; parameters: concentration or dose not given beside the values
Procedure, shortened: (§2)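 Bovine cerebral cortex membranes, freeze–thawed and washed in 50 mM Tris-citrate pH 7.4, incubated with 5 nM [35S]TBPS for 90 min at 25 °C in the same buffer plus 200 mM KBr and 0.1 mM EDTA. Compounds tested at 0.5 μM in ethanol (≤0.2%) with 1 μM GABA present. Nonspecific binding taken with 600 μM picrotoxinin. Bound ligand collected by filtration and counted by scintillation.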

[6] = Partition coefficient of compound; assay type: physicochemical; conditions: octanol/water
Procedure, shortened: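 Shake-flask partition at room temperature between octanol and phosphate buffer pH 7.4. Solute measured spectrophotometrically in both phases, with phase volumes adjusted so each phase held enough compound. Run at four different solute concentrations.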

[7] = target: T1, GABA-A receptor; anion channel (Bos taurus); assay: In vitro displacement of [35S]-TBPS binding from GABA-A receptor relative to clonazepam; assay type: protein-complex assay; procedure, shortened: as §2

Compound | inhibition [1] | inhibition [2] | Ki [3] | GABA ratio [4] | further results
O=C(NCCCc1ccccc1)C(=O)c1c[nH]c2ccc([N+](=O)[O-])cc12 | 52% | – | – | – | –
O=C(NCc1cccc(Cl)c1)C(=O)c1c[nH]c2ccc(Cl)cc12 | – | 14% | – | – | –
O=C(NCc1cccc(Cl)c1)C(=O)c1c[nH]c2ccc([N+](=O)[O-])cc12 | – | 0% | – | – | –
O=C(NCc1ccccc1F)C(=O)c1c[nH]c2ccccc12 | – | 94% | 0.66 µM | 0.86 | –
COc1cc(CNC(=O)C(=O)c2c[nH]c3ccccc23)ccc1O | – | 96% | 0.14 µM | 1 | –
O=C1CN=C(c2ccccc2Cl)c2cc([N+](=O)[O-])ccc2N1 | – | – | – | – | Activity [5]: 100%
Cn1cc(C(=O)C(=O)NCc2ccc(Cl)cc2)c2ccccc21 | – | 86% | 1 µM | 1 | –
O=C(NCc1ccc(O)cc1)C(=O)c1c[nH]c2ccccc12 | – | 96% | 0.43 µM | 1.35 | –
O=C(NCc1ccccc1)C(=O)c1c[nH]c2ccccc12 | 98% | – | 0.12 µM | 0.87 | Activity [5]: 29%
COc1ccc(NC(=O)C(=O)c2c[nH]c3ccc(Cl)cc23)cc1 | 10% | – | – | – | –
COc1ccc(CNC(=O)C(=O)c2c[nH]c3ccc([N+](=O)[O-])cc23)cc1 | 71% | – | 0.053 µM | 1.06 | logP [6]: 2.17; Activity [5]: 2%
O=C(NCc1ccc(O)c(O)c1)C(=O)c1c[nH]c2ccc([N+](=O)[O-])cc12 | – | 98% | 0.048 µM | 1.35 | Activity [5]: 52%
O=C(NCCCc1ccccc1)C(=O)c1c[nH]c2ccccc12 | – | 78% | 1.26 µM | 1 | –
O=C(NCc1ccc(O)cc1)C(=O)c1c[nH]c2ccc(Cl)cc12 | – | 98% | 0.15 µM | 1.1 | –
O=C(NCCCc1ccccc1)C(=O)c1c[nH]c2ccc(Cl)cc12 | 32% | – | – | – | –
O=C(Nc1ccccc1)C(=O)c1c[nH]c2ccc(Cl)cc12 | 0% | – | – | – | –
COc1cccc(CNC(=O)C(=O)c2c[nH]c3ccccc23)c1 | – | 97% | 0.29 µM | 0.74 | –
O=C(NCc1ccccc1Cl)C(=O)c1c[nH]c2ccccc12 | – | 77% | 2.6 µM | 0.93 | –
O=C(NCc1ccccc1F)C(=O)c1c[nH]c2ccc([N+](=O)[O-])cc12 | – | 42% | – | – | –

Compound | inhibition [1] | inhibition [2] | Ki [3] | GABA ratio [4] | further results
COc1cccc(CNC(=O)C(=O)c2c[nH]c3ccc([N+](=O)[O-])cc23)c1 | – | 84% | 0.038 µM | 0.91 | Activity [5]: 10%
O=C(NCc1ccc(F)cc1)C(=O)c1c[nH]c2ccc(Cl)cc12 | – | 21% | – | – | –
O=C(NCc1ccc(F)cc1)C(=O)c1c[nH]c2ccccc12 | – | 99% | 0.052 µM | 1.16 | logP [6]: 2.88; Activity [5]: 21%
COc1ccc(CNC(=O)C(=O)c2c[nH]c3ccc(Cl)cc23)cc1 | 81% | – | 0.107 µM | 1 | –
COc1ccc(CNC(=O)C(=O)c2cn(C)c3ccccc23)cc1OC | – | 70% | 2.7 µM | 0.88 | –
COc1ccc(NC(=O)C(=O)c2c[nH]c3ccc([N+](=O)[O-])cc23)cc1 | 12% | – | – | – | –
O=C(NCc1ccc(Cl)cc1)C(=O)c1c[nH]c2ccc([N+](=O)[O-])cc12 | – | 2% | – | – | –
COc1cccc(CNC(=O)C(=O)c2c[nH]c3ccc(Cl)cc23)c1 | – | 89% | 0.162 µM | 0.79 | –
O=C(NCc1ccccc1)C(=O)c1c[nH]c2ccc([N+](=O)[O-])cc12 | 55% | – | 0.117 µM | 1 | –
Cn1cc(C(=O)C(=O)NCc2cccc(O)c2)c2ccccc21 | 17% | – | – | – | –
COc1ccc(CNC(=O)C(=O)c2c[nH]c3ccc([N+](=O)[O-])cc23)cc1OC | – | 97% | 0.011 µM | 1 | Activity [5]: 31%
COc1cc(CNC(=O)C(=O)c2c[nH]c3ccc(Cl)cc23)ccc1O | – | 99% | 0.027 µM | 1.03 | –
O=C(NCc1ccccc1Cl)C(=O)c1c[nH]c2ccc(Cl)cc12 | – | 40% | – | – | –
CCOC(=O)c1ncn2c1CN(C)C(=O)c1cc(F)ccc1-2 | – | – | – | – | Activity [5]: 15%
COc1ccc(CNC(=O)C(=O)c2c[nH]c3ccccc23)cc1OC | – | 99% | 0.094 µM | 0.8 | –
O=C(NCc1ccccc1)C(=O)c1c[nH]c2ccc(Cl)cc12 | 34% | – | 0.49 µM | 0.95 | –
COc1ccc(NC(=O)C(=O)c2c[nH]c3ccccc23)cc1 | 0% | – | – | – | –
COc1cc(CNC(=O)C(=O)c2c[nH]c3ccc([N+](=O)[O-])cc23)ccc1O | – | 100% | 0.013 µM | 1.07 | Activity [5]: 27%
O=C(NCc1ccc(O)c(O)c1)C(=O)c1c[nH]c2ccccc12 | – | 95% | 0.349 µM | 1.56 | –

Compound | inhibition [1] | inhibition [2] | Ki [3] | GABA ratio [4] | further results
O=C(Nc1ccc(O)cc1)C(=O)c1c[nH]c2ccccc12 | 65% | – | – | – | –
O=C(Nc1ccccc1)C(=O)c1c[nH]c2ccc([N+](=O)[O-])cc12 | 0% | – | – | – | –
O=C(Nc1ccc(O)cc1)C(=O)c1c[nH]c2ccc([N+](=O)[O-])cc12 | 76% | – | 1.8 µM | 1 | –
O=C(NCc1ccc(F)cc1)C(=O)c1c[nH]c2ccc([N+](=O)[O-])cc12 | – | 24% | – | – | –
O=C(NCc1ccc(Cl)cc1)C(=O)c1c[nH]c2ccccc12 | – | 99% | 0.067 µM | 1.03 | Activity [5]: 27%
O=C(NCc1ccccc1F)C(=O)c1c[nH]c2ccc(Cl)cc12 | – | 39% | – | – | –
COc1ccc(CNC(=O)C(=O)c2c[nH]c3ccc(Cl)cc23)cc1OC | – | 94% | 0.03 µM | 0.82 | –
O=C(NCc1cccc(Cl)c1)C(=O)c1c[nH]c2ccccc12 | – | 96% | 0.16 µM | 0.95 | –
O=C(NCc1cccc(O)c1)C(=O)c1c[nH]c2ccccc12 | 91% | – | 0.82 µM | 1.25 | –
O=C(NCc1cccc(O)c1)C(=O)c1c[nH]c2ccc(Cl)cc12 | 95% | – | 0.57 µM | 1.45 | –
O=C(Nc1ccccc1)C(=O)c1c[nH]c2ccccc12 | 10% | – | – | – | –
O=C(Nc1ccc(O)cc1)C(=O)c1c[nH]c2ccc(Cl)cc12 | 23% | – | – | – | –
O=C(NCc1ccccc1Cl)C(=O)c1c[nH]c2ccc([N+](=O)[O-])cc12 | – | 48% | – | – | –
O=C(NCc1ccc(Cl)cc1)C(=O)c1c[nH]c2ccc(Cl)cc12 | – | 38% | – | – | –
O=C(NCc1ccc(O)cc1)C(=O)c1c[nH]c2ccc([N+](=O)[O-])cc12 | 100% | – | 0.012 µM | 1.05 | logP [6]: 2.67; Activity [7]: 10%
O=C(NCc1cccc(O)c1)C(=O)c1c[nH]c2ccc([N+](=O)[O-])cc12 | 95% | – | 0.065 µM | 1.32 | Activity [5]: 50%
COc1ccc(CNC(=O)C(=O)c2c[nH]c3ccccc23)cc1 | 97% | – | 0.163 µM | 1 | –
O=C(NCc1ccc(O)c(O)c1)C(=O)c1c[nH]c2ccc(Cl)cc12 | – | 96% | 0.18 µM | 1.33 | –
